Assay results taken from PMC10247892 (Biomedicine & Pharmacotherapy, 2023).
Like-named read-outs stand apart in the source and are kept apart here.

How the values were obtained:
Cytotoxicity assay = assay type: cell-based; settings: human, MRC-5 cells
HCoV-229E = assay: Antiviral activity against HCoV-229E in MRC-5 cells; assay type: cell-based, human coronavirus 229E; settings: for IC50: read-out: IC50 ± SD
How it was run: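 MRC-5 cells were seeded at 20,000/well in duplicate per drug and condition and grown to 80 % confluency. Virus was adsorbed at MOI 0.1 PFU/cell in FBS-free DMEM for 1 h at 37 °C, then removed. Serial dilutions of test compound in 1 % FBS DMEM were added for 24 h, at doses below MTT-determined cytotoxicity. Cells were fixed with PFA, saponin-permeabilised and stained with anti-N antibody, Alexa 488 secondary and DAPI, then imaged by widefield fluorescence. Infection was normalised to the untreated infected control (100 %). IC50 came from a nonlinear dose-effect fit. Three replicate experiments.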

MRC-5 cells = assay: Cytotoxicity assay; assay type: cell-based; settings: read-out: CC50 ± SD, MTT, 24 h
Vero E6 cells [1] = settings: uninfected Vero E6 cells, 3 days
SARS-CoV-2 [2] = assay: TEM of Vero E6 cells infected with SARS-CoV-2; assay type: cell-based; settings: infected Vero E6, highest concentration (HβCD 20 mM), 48 hpi
How it was run: (§1)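 Mock- or virus-infected Vero E6 monolayers were kept without or with two concentrations of test compound (0.16 mM or 20 mM for the cyclodextrin shown). At 48 h they were fixed with 4 % PFA plus 1 % glutaraldehyde in PBS for 2 h at RT. Samples were pelleted, post-fixed on ice in osmium tetroxide/potassium ferrocyanide, acetone-dehydrated and epoxy-embedded. At least 100 cells per condition were examined by TEM.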

SARS-CoV-2 [3] = assay type: cell-based; settings: Vero E6 cells
[4] = system: SARS-CoV-2 Spike pseudovirus; assay type: cell-based
Vero E6 cells [5] = assay: TEM of mock-infected Vero E6 cells; assay type: cell-based; settings: 48 h
How it was run: as §1

[6] = Human coronavirus 229E, MRC5, 24 h
[7] = HCoV229E, MRC-5 cells, MOI 0.1, 24 h
[8] = Vero E6, lower or only dose (HβCD 0.16 mM, phytol 50 µM)

Row | Compound | CC50 at 24 h (Cytotoxicity assay) [mM] | Inhibition of HCoV-229E infection (in words) (HCoV-229E; MRC-5 cells) | First cytotoxic conc. (Vero E6 cells [1]) [µM] | also measured
1 | C=C1CC/C=C(\C)CC[C@@H]2[C@@H]1CC2(C)C [(-)-Trans-Caryophyllene] | 1.83 | – | – | –
2 | CC1=CC[C@@H](C(C)(C)O)CC1 [Alpha-terpineol] | 1.06 | – | – | IC50 (HCoV-229E; [6]): 382 ± 107 µM
3 | Nc1ccc(C(=O)NCC(=O)O)cc1 [Aminohipurric] | – | – | – | CC50 (MRC-5 cells): < 10000 µM
4 | CC(=O)Oc1ccccc1C(=O)O [Aspirin] | 1.1 | – | – | IC50 (HCoV-229E; [6]): 1000 µM
5 | CCc1c(-c2ccccc2)c(-c2ccccc2)nn1-c1ccccc1-c1cccc(OCC(=O)O)c1 [BMS309403] | – | inhibited 229E but their CC50 was close to the IC50 | – | –
6 | NCC(CC(=O)O)c1ccc(Cl)cc1 (stereo not drawn) [Baclogen] | – | did not have an inhibitory effect | – | CC50 (MRC-5 cells): > 1000 µM
7 | CC(C)C[C@H](NC(=O)[C@H](Cc1ccccc1)NC(=O)c1cnccn1)B(O)O [Bortezomib (PS-341), Bortezomib] | > 0.0001 | – | 0.8 | IC50 (HCoV-229E; [6]): 0.0006 ± 0.0003 µM
8 | CCCCCCCCCCC(C)(C)C(=O)Nc1c(OC)cc(OC)cc1OC [CI976] | – | – | 100 | CC50 (MRC-5 cells): 50.7 µM
9 | C=C1C2CCC(C2)C1(C)C (stereo not drawn) [Camphene] | 72 | – | – | –
10 | C=C1CC[C@H]2C(=C)CC[C@H]3C(=C)C(=O)O[C@@H]3[C@@H]12 [Dehydrocostus lactone] | 0.0391 | – | 100 | IC50 (HCoV-229E; [6]): 4.2 ± 1.8 µM
11 | C[C@H]1O[C@@H](O[C@H]2[C@@H](O)C[C@H](O[C@H]3[C@@H](O)C[C@H](O[C@H]4CC[C@@]5(C)[C@H](CC[C@@H]6[C@@H]5CC[C@]5(C)[C@@H](C7=CC(=O)OC7)CC[C@]65O)C4)O[C@@H]3C)O[C@@H]2C)C[C@H](O)[C@@H]1O [Digitoxin] | 6.9e-06 | – | 1.56 | –
12 | C[C@H]1O[C@@H](O[C@H]2[C@@H](O)C[C@H](O[C@H]3[C@@H](O)C[C@H](O[C@H]4CC[C@@]5(C)[C@H](CC[C@@H]6[C@@H]5C[C@@H](O)[C@]5(C)[C@@H](C7=CC(=O)OC7)CC[C@]65O)C4)O[C@@H]3C)O[C@@H]2C)C[C@H](O)[C@@H]1O [Digoxin] | – | inhibit 229E virus | – | –
13 | OCC(S)CS (stereo not drawn) [Dimercaprol] | – | inhibited 229E but their CC50 was close to the IC50 | – | –
14 | CO[C@H]1C[C@@H]2CC[C@@H](C)[C@@](O)(O2)C(=O)C(=O)N2CCCC[C@H]2C(=O)O[C@H]([C@H](C)C[C@@H]2CC[C@@H](OCCO)[C@H](OC)C2)CC(=O)[C@H](C)/C=C(\C)[C@@H](O)[C@@H](OC)C(=O)[C@H](C)C[C@H](C)/C=C/C=C/C=C/1C [Everolimus] | – | inhibit 229E virus | – | –
15 | CC1=C(C(=O)OC2CCCCC2)C(c2ccc([N+](=O)[O-])cc2)C2=C(CC(C)(C)CC2=O)N1 (stereo not drawn) [FLI 06] | – | – | 4 to 6.25 | CC50 (MRC-5 cells): > 50 µM; IC50 (HCoV-229E; [7]): 0.4 ± 0.3 µM
16 | CC(O)COC[C@H]1O[C@@H]2O[C@H]3[C@H](O)[C@@H](O)[C@@H](O[C@H]4[C@H](O)[C@@H](O)[C@@H](O[C@H]5[C@H](O)[C@@H](O)[C@@H](O[C@H]6[C@H](O)[C@@H](O)[C@@H](O[C@H]7[C@H](O)[C@@H](O)[C@@H](O[C@H]8[C@H](O)[C@@H](O)[C@@H](O[C@H]1[C@H](O)[C@H]2O)O[C@@H]8COCC(C)O)O[C@@H]7COCC(C)O)O[C@@H]6COCC(C)O)O[C@@H]5COCC(C)O)O[C@@H]4COCC(C)O)O[C@@H]3COCC(C)O (stereo partly drawn) [HβCD, hydroxypropyl-β-cyclodextrin] | 43.6 | – | 20000 | Effect on infected cells by TEM (in words) (SARS-CoV-2 [2]): all viral structures were reduced; Antiviral activity against SARS-CoV-2 (in words) (SARS-CoV-2 [3]): had antiviral activity; IC50 (HCoV-229E; [6]): 4300 ± 4000 µM; Inhibition of SARS-CoV-2 pseudovirus entry (in words) [4]: inhibited the entry of pseudovirus; Inhibition of SARS-CoV-2 pseudovirus entry (in words) ([4]; listed as HP-β): most potent; Alterations in mock-infected cells by TEM (in words) (Vero E6 cells [5]; Vero E6, higher dose (HβCD 20 mM)): increased number of vacuoles; Alterations in mock-infected cells by TEM (in words) (Vero E6 cells [5]; [8]): did not produce appreciable changes
17 | CCC(C)n1ncn(-c2ccc(N3CCN(c4ccc(OCC5COC(Cn6cncn6)(c6ccc(Cl)cc6Cl)O5)cc4)CC3)cc2)c1=O (stereo not drawn) [Itraconazole] | – | inhibit 229E virus | – | –
18 | N[C@@H](Cc1ccccc1)C(=O)O [L-Phenilalanine] | – | – | – | CC50 (MRC-5 cells): < 10000 µM
19 | CC(=O)O[C@H]1C[C@H](O[C@H]2[C@@H](O)C[C@H](O[C@H]3[C@@H](O)C[C@H](O[C@H]4CC[C@@]5(C)[C@H](CC[C@@H]6[C@@H]5C[C@@H](O)[C@]5(C)[C@@H](C7=CC(=O)OC7)CC[C@]65O)C4)O[C@@H]3C)O[C@@H]2C)O[C@H](C)[C@H]1O[C@@H]1O[C@H](CO)[C@@H](O)[C@H](O)[C@H]1O [Lanatoside C] | – | inhibit 229E virus | – | –
20 | COc1cc(-n2c(=S)[nH]c3ccccc3c2=O)c(Cl)cc1Cl [Mdivi-1] | – | – | 20 | CC50 (MRC-5 cells): 95.4 µM; IC50 (HCoV-229E; [7]): 11.7 ± 0.7 µM

Row | Compound | CC50 at 24 h (Cytotoxicity assay) [mM] | Inhibition of HCoV-229E infection (in words) (HCoV-229E; MRC-5 cells) | First cytotoxic conc. (Vero E6 cells [1]) [µM] | also measured
21 | O=c1c(O)c(-c2cc(O)c(O)c(O)c2)oc2cc(O)cc(O)c12 [Myricetin] | 0.434 | – | – | –
22 | CC1(C)CC[C@]2(C(=O)O)CC[C@]3(C)C(=CC[C@@H]4[C@@]5(C)CC[C@H](O)C(C)(C)[C@@H]5CC[C@]43C)[C@@H]2C1 [Oleanolic acid] | 25.2 | – | – | –
23 | CC(=O)Nc1nc(C)c(-c2ccc(Cl)c(S(=O)(=O)NCCO)c2)s1 [PIK93] | – | – | 20 | CC50 (MRC-5 cells): > 50 µM; IC50 (HCoV-229E; [7]): 4.2 ± 1.4 µM
24 | O=c1c(O)c(-c2ccc(O)c(O)c2)oc2cc(O)cc(O)c12 [Quercetin] | – | inhibit 229E virus | – | –
25 | C=C(C)[C@H]1CC=C(C)CC1 [R-(+)-Limonene] | – | – | – | CC50 (MRC-5 cells): 1910 µM
26 | CCC(CC)COC(=O)[C@H](C)N[P@](=O)(OC[C@H]1O[C@@](C#N)(c2ccc3c(N)ncnn23)[C@H](O)[C@@H]1O)Oc1ccccc1 [Remdesivir] | – | – | 100 | –
27 | Oc1ccc(/C=C/c2cc(O)cc(O)c2)cc1 [Resveratrol] | – | inhibit 229E virus | – | –
28 | COc1cc([C@H]2Oc3cc([C@H]4Oc5cc(O)cc(O)c5C(=O)[C@@H]4O)ccc3O[C@@H]2CO)ccc1O [SilibininA, Silibinin A] | – | inhibit 229E virus | – | –
29 | CCC(C)(C)C(=O)O[C@H]1C[C@@H](C)C=C2C=C[C@H](C)[C@H](CC[C@@H]3C[C@@H](O)CC(=O)O3)[C@H]21 [Simvastatin] | – | inhibit 229E virus | – | –
30 | CO[C@H]1C[C@@H]2CC[C@@H](C)[C@@](O)(O2)C(=O)C(=O)N2CCCC[C@H]2C(=O)O[C@H]([C@H](C)C[C@@H]2CC[C@@H](O)[C@H](OC)C2)CC(=O)[C@H](C)/C=C(\C)[C@@H](O)[C@@H](OC)C(=O)[C@H](C)C[C@H](C)/C=C/C=C/C=C/1C [Sirolimus] | – | inhibit 229E virus | – | –
31 | CC(=O)NS(=O)(=O)c1ccc(N)cc1 [Sulfacetamide] | > 1 | – | – | –
32 | O=C1c2c(O)cc(O)cc2OC(c2ccc(O)c(O)c2)C1O (stereo not drawn) [Taxifolin] | – | inhibit 229E virus | – | –
33 | CC1=CCC(=C(C)C)CC1 [Terpinolene] | 69 | – | 10000 | IC50 (HCoV-229E; [6]): 8000 ± 2200 µM
34 | CC(C)[C@@H]1NC(=O)[C@H](C)OC(=O)[C@@H](C(C)C)NC(=O)[C@@H](C(C)C)OC(=O)[C@H](C(C)C)NC(=O)[C@H](C)OC(=O)[C@@H](C(C)C)NC(=O)[C@@H](C(C)C)OC(=O)[C@H](C(C)C)NC(=O)[C@H](C)OC(=O)[C@@H](C(C)C)NC(=O)[C@@H](C(C)C)OC1=O [Valinomycin] | 0.0125 | – | 0.32 | IC50 (HCoV-229E; [6]): 2.5 ± 0.2 µM
35 | COC[C@H]1OC(=O)c2coc3c2[C@@]1(C)C1=C(C3=O)[C@@H]2CCC(=O)[C@@]2(C)C[C@H]1OC(C)=O [Wortmannin] | > 0.05 | – | 25 | IC50 (HCoV-229E; [6]): 21.6 ± 15.6 µM
36 | C[C@@H]1CC[C@H]2C(C)(C)[C@H]3C[C@@]12CC[C@@]3(C)O [alpha-cedrol] | – | inhibited 229E but their CC50 was close to the IC50 | – | –
37 | OC[C@H]1O[C@@H]2O[C@H]3[C@H](O)[C@@H](O)[C@@H](O[C@H]4[C@H](O)[C@@H](O)[C@@H](O[C@H]5[C@H](O)[C@@H](O)[C@@H](O[C@H]6[C@H](O)[C@@H](O)[C@@H](O[C@H]7[C@H](O)[C@@H](O)[C@@H](O[C@H]8[C@H](O)[C@@H](O)[C@@H](O[C@H]1[C@H](O)[C@H]2O)O[C@@H]8CO)O[C@@H]7CO)O[C@@H]6CO)O[C@@H]5CO)O[C@@H]4CO)O[C@@H]3CO [β-CD, ß-Cyclodextrin] | – | – | – | Inhibition of SARS-CoV-2 pseudovirus entry (in words) [4]: most potent
38 | Gingenoside RB1 | – | – | 50 | CC50 (MRC-5 cells): > 1000 µM; IC50 (HCoV-229E; [7]): 48.3 ± 2.1 µM
39 | Phytol | – | – | 100 to 200 | CC50 (MRC-5 cells): 56.2 µM; Effect on infected cells by TEM (in words) (SARS-CoV-2 [2]): clear signs of cytopathic effect; Antiviral activity against SARS-CoV-2 (in words) (SARS-CoV-2 [3]): had antiviral activity; IC50 (HCoV-229E; [7]): 18.6 ± 6.9 µM; Alterations in mock-infected cells by TEM (in words) (Vero E6 cells [5]; [8]): did not cause significant alterations
